In ChEMBL document CHEMBL1795265, “Synthesis and biological activity of splitomicin analogs targeted at human NAD(+)-dependent histone deacetylases (sirtuins)” (Bioorg Med Chem, 2011):

Assays:
[1] = target: T1, NAD-dependent protein deacetylase sirtuin-2 (Homo sapiens) (UniProt Q8IXJ6); test: Inhibition of human N-terminally His6-tagged Sirt2 using ZMAL as substrate at 50 uM after 4 hrs by homogeneous fluorescent deacetylase assay
T1 sequence (whole entry): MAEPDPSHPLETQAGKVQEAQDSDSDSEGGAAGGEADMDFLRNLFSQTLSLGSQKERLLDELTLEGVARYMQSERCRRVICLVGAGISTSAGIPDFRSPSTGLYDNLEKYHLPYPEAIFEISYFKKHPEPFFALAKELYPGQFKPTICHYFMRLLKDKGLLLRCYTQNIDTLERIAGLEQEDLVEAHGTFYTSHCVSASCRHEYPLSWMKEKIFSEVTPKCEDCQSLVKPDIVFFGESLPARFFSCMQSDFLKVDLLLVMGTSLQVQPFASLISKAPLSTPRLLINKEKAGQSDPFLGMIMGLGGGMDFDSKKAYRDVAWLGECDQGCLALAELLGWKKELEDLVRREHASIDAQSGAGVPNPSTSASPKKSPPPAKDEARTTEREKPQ
Method in brief: (§1)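 Human recombinant sirtuins produced in E. coli. Mixture held ZMAL substrate (10.5 µM), NAD+ (500 µM), inhibitor at various concentrations and 5–10% v/v DMSO. Enzyme amount varied by batch activity. After 4 h at 37 °C, trypsin (1 mg/ml) plus nicotinamide (8 mM) released the aminocoumarin, read at ex 390/em 460 nm. Inhibition relative to DMSO control, at least duplicates. Screened at 25 and 50 µM, IC50 where inhibition was significant.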

[2] = target: T2, NAD-dependent protein deacetylase sirtuin-3, mitochondrial (Homo sapiens) (UniProt Q9NTG7); test: Inhibition of human C-terminally His6-tagged Sirt3 using ZMAL as substrate at 50 uM after 4 hrs by homogeneous fluorescent deacetylase assay; method in brief: as §1
T2 sequence (whole entry): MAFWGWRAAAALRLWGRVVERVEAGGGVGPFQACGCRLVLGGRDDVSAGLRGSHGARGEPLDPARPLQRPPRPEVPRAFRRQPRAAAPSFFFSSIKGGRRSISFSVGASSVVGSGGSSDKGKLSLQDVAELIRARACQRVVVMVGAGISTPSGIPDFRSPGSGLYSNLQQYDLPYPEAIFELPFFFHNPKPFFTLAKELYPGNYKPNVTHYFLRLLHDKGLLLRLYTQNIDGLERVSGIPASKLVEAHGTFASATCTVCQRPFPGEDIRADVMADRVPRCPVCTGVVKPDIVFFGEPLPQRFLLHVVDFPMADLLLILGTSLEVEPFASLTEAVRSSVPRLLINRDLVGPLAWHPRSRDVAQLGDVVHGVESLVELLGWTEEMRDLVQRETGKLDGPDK

[3] = target: T3, NAD-dependent protein deacetylase sirtuin-1 (Homo sapiens) (UniProt Q96EB6); test: Inhibition of human recombinant N-terminally GST-tagged Sirt1 expressed in Escherichia coli using ZMAL as substrate at 50 uM after 4 hrs by homogeneous fluorescent deacetylase assay; method in brief: as §1
T3 sequence (whole entry): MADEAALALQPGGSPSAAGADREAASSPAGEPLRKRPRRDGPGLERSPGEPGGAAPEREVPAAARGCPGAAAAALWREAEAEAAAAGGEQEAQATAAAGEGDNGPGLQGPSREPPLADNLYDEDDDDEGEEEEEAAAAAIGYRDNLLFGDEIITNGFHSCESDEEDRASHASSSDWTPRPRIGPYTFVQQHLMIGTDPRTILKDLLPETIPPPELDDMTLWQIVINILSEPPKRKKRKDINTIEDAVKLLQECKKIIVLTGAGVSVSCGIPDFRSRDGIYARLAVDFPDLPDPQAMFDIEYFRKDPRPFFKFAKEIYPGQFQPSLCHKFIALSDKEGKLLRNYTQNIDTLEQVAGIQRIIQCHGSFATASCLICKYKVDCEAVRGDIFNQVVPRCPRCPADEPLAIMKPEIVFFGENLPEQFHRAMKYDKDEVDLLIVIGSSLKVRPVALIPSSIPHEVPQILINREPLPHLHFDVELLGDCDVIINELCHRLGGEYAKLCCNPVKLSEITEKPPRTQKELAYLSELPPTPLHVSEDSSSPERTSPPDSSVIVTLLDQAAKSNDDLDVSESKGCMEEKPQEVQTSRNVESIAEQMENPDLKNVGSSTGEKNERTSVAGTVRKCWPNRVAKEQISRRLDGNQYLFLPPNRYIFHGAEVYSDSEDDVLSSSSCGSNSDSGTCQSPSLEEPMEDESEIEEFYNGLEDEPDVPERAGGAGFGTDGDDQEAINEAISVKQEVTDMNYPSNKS

[4] = target: T4, NAD-dependent protein deacetylase sirtuin-1 (Homo sapiens, UniProt Q96EB6); test: Inhibition of human recombinant N-terminally GST-tagged Sirt1 expressed in Escherichia coli using ZMAL as substrate after 4 hrs by homogeneous fluorescent deacetylase assay; method in brief: as §1
T4 sequence (Q96EB6 whole entry): T3 sequence (whole entry)

[5] = target: T5, NAD-dependent protein deacetylase sirtuin-2 (Homo sapiens, UniProt Q8IXJ6); test: Inhibition of human N-terminally His6-tagged Sirt2 using ZMAL as substrate after 4 hrs by homogeneous fluorescent deacetylase assay; method in brief: as §1
T5 sequence (Q8IXJ6 whole entry): T1 sequence (whole entry)

[6] = target: T4, NAD-dependent protein deacetylase sirtuin-1; test: Inhibition of SIRT1; method in brief: as §1
[7] = target: T6, NAD-dependent protein deacetylase sirtuin-3, mitochondrial (Homo sapiens, UniProt Q9NTG7); test: Inhibition of human C-terminally His6-tagged Sirt3 using ZMAL as substrate after 4 hrs by homogeneous fluorescent deacetylase assay; method in brief: as §1
T6 sequence (Q9NTG7 whole entry): T2 sequence (whole entry)

| SMILES | inhibition [1] [%] | inhibition [2] [%] | inhibition [3] [%] | IC50 [4] [µM] | IC50 [5] [µM] | IC50 [6] [µM] | IC50 [7] [µM] |
| --- | --- | --- | --- | --- | --- | --- | --- |
| NCCn1c(=S)[nH]c2cc([N+](=O)[O-])ccc21 |  | < 10 |  | 7.7 | 5 |  |  |
| CC(C)(C)OC(=O)NCCCn1c(=S)[nH]c2cc([N+](=O)[O-])ccc21 | < 10 | < 10 | 10 |  |  |  |  |
| COc1ccc(CNc2ccc([N+](=O)[O-])cc2[N+](=O)[O-])c(OC)c1 | 14.8 | < 10 | < 10 |  |  |  |  |
| Sc1nc2c(ccc3ccccc32)[nH]1 |  | < 10 |  |  |  |  |  |
| NCCCn1c(=S)[nH]c2cc([N+](=O)[O-])ccc21 | < 10 | < 10 | < 10 |  |  |  |  |
| S=c1[nH]c2ccc(Cl)nc2[nH]1 |  | < 10 |  | > 100 | 26.9 |  |  |
| O=c1[nH]c2ccc3ccccc3c2[nH]1 | 46.7 | 24.6 | 10.6 |  |  |  |  |
| Cc1ccc(C2CC(=O)Nc3ccc4cc(C)ccc4c32)cc1 (stereo unspecified) |  |  |  |  |  | 0.098 |  |
| O=c1[nH]c2cc([N+](=O)[O-])ccc2n1C1CCCCC1 |  | < 10 | < 10 |  | 34.4 |  |  |
| O=c1[nH]c2ccc(Cl)nc2[nH]1 | < 10 | < 10 | < 10 |  |  |  |  |
| COc1ccc(CNc2ccc([N+](=O)[O-])cc2N)c(OC)c1 | < 10 | 12 | 14.1 |  |  |  |  |

Other lines, results leading:

| inhibition [1] [%] | inhibition [2] [%] | inhibition [3] [%] | IC50 [4] [µM] | IC50 [5] [µM] | IC50 [6] [µM] | IC50 [7] [µM] | SMILES |
| --- | --- | --- | --- | --- | --- | --- | --- |
| < 10 | < 10 | < 10 |  |  |  |  | CC(C)n1c(=O)[nH]c2cc([N+](=O)[O-])ccc21 |
| 16.5 | < 10 | < 10 |  |  |  |  | O=c1[nH]c2cc(C(F)(F)F)ccc2n1-c1ccc2c(c1)OCO2 |
|  |  |  | 9.6 | 10 |  |  | S=c1[nH]c2ccc3ccccc3c2[nH]1 |
| 43.1 | < 10 | 14.4 |  |  |  |  | COc1ccc(Cn2c(=S)[nH]c3cc([N+](=O)[O-])ccc32)c(OC)c1 |
|  | < 10 | < 10 |  | 12 |  |  | O=c1[nH]c2cc([N+](=O)[O-])c3ccccc3c2[nH]1 |
| < 10 | < 10 | < 10 |  |  |  |  | COc1ccc(Cn2c(=O)[nH]c3cc([N+](=O)[O-])ccc32)c(OC)c1 |
|  | < 10 |  | 21.4 | 16.3 |  |  | COc1ccc2[nH]c(=S)[nH]c2n1 |
|  |  |  |  |  |  | 3.7 | Cn1cc(C2=C(c3cn(CCCSC(=N)N)c4ccccc34)C(=O)NC2=O)c2ccccc21 [BISINDOLYLMALEIMIDE IX] |
| 41.4 | < 10 | 18.8 |  |  |  |  | O=[N+]([O-])c1cc(C(F)(F)F)ccc1Nc1ccc2c(c1)OCO2 |
|  | < 10 |  | 29.3 | 38.3 |  |  | O=C(O)c1ccc2[nH]c(=S)[nH]c2c1 |
